biological target: T1, Protein kinase C (PKC) (Homo sapiens) (UniProt O94806+P41743+P17252+P05129+Q05655+P05771+Q05513+Q02156+P24723+Q15139+Q04759); test: Retained protein kinase C activity in the presence of 40 uM compound; assay type: functional
Method in brief: (§1)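 Assay at pH 7.5, 25 mM Tris, 10 mM MgCl2, 0.1 mM CaCl2, 40 µg/mL histone, 10 µM ATP with [γ-32P]ATP, 20 µg/mL phosphatidylserine, 2.5 µM OAG. Compound added in ethanol before enzyme; 20 min at 30 °C; TCA-precipitated 32P-histone counted; 0.1% ethanol control; duplicates in three trials, fresh enzyme each.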

Row | Activity | SMILES
1 | 87% | CC1(C)OC[C@@H](C[N+](C)(C)CCO)O1
2 | 43% | CCCCCCCCCCCCCCCCOCC(COCCO)OC (stereo unspecified)
3 | 29% | CCCCCCCCCCCCCCCCOCC(C[N+](C)(C)CCO)OC (stereo unspecified)
4 | 47% | CCCCCCCCCCCCCCCCSCC(C[N+](C)(C)CCO)OCC (stereo unspecified)
5 | 90% | COC(COc1cccc2ccccc12)C[N+](C)(C)CCO (stereo unspecified)
6 | 43% | CCCCCCCCCCCCCCCCOCC(COCC[N+](C)(C)C)OC (stereo unspecified)
7 | 19% | CCCCCCCCCCCCCCCCC[C@@H]1OC[C@@H](C[N+](C)(C)CCCO)O1
8 | 37% | CCCCCCCCCCCCCCCCSCC(C[N+](C)(C)CCCO)OCC (stereo unspecified)
9 | 29% | CCCCCCCCCCCCCCCCCCOCC(COP(=O)([O-])OCC[N+](C)(C)C)OC (stereo unspecified)
10 | 23% | CCCCCCCCCCCCCCCCCCSCC(C[N+](C)(C)CCCO)OC (stereo unspecified)
11 | 12% | CCCCCCCCCCCCCCCCCC1OCC(C[N+](C)(C)CCCO)O1 (stereo unspecified)
12 | 29% | CCCCCCCCCCCCCCCCSCC(C[N+](C)(C)C)OC (stereo unspecified)
13 | 42% | CCCCCCCCCCCCCCCCSCC(C[N+](C)(C)CCO)OC (stereo unspecified)

biological target: T1, Protein kinase C (PKC) (Homo sapiens); test: Retained protein kinase C activity in the presence of 20 uM compound; assay type: functional; method in brief: as §1

Row | Activity | SMILES
14 | 96% | CC1(C)OC[C@@H](C[N+](C)(C)CCO)O1
15 | 53% | CCCCCCCCCCCCCCCCOCC(COCCO)OC (stereo unspecified)
16 | 42% | CCCCCCCCCCCCCCCCOCC(C[N+](C)(C)CCO)OC (stereo unspecified)
17 | 66% | CCCCCCCCCCCCCCCCSCC(C[N+](C)(C)CCO)OCC (stereo unspecified)
18 | 87% | COC(COc1cccc2ccccc12)C[N+](C)(C)CCO (stereo unspecified)
19 | 57% | CCCCCCCCCCCCCCCCOCC(COCC[N+](C)(C)C)OC (stereo unspecified)
20 | 43% | CCCCCCCCCCCCCCCCC[C@@H]1OC[C@@H](C[N+](C)(C)CCCO)O1
21 | 59% | CCCCCCCCCCCCCCCCSCC(C[N+](C)(C)CCCO)OCC (stereo unspecified)
22 | 40% | CCCCCCCCCCCCCCCCCCOCC(COP(=O)([O-])OCC[N+](C)(C)C)OC (stereo unspecified)
23 | 27% | CCCCCCCCCCCCCCCCCCSCC(C[N+](C)(C)CCCO)OC (stereo unspecified)
24 | 36% | CCCCCCCCCCCCCCCCCC1OCC(C[N+](C)(C)CCCO)O1 (stereo unspecified)
25 | 54% | CCCCCCCCCCCCCCCCSCC(C[N+](C)(C)C)OC (stereo unspecified)
26 | 54% | CCCCCCCCCCCCCCCCSCC(C[N+](C)(C)CCO)OC (stereo unspecified)

biological target: T1, Protein kinase C (PKC) (Homo sapiens); test: Retained protein kinase C activity in the presence of 5 uM compound; assay type: functional; method in brief: as §1

Row | Activity | SMILES
27 | 87% | CC1(C)OC[C@@H](C[N+](C)(C)CCO)O1
28 | 72% | CCCCCCCCCCCCCCCCOCC(COCCO)OC (stereo unspecified)
29 | 87% | CCCCCCCCCCCCCCCCOCC(C[N+](C)(C)CCO)OC (stereo unspecified)
30 | 70% | CCCCCCCCCCCCCCCCSCC(C[N+](C)(C)CCO)OCC (stereo unspecified)
31 | 83% | COC(COc1cccc2ccccc12)C[N+](C)(C)CCO (stereo unspecified)
32 | 83% | CCCCCCCCCCCCCCCCOCC(COCC[N+](C)(C)C)OC (stereo unspecified)
33 | 70% | CCCCCCCCCCCCCCCCC[C@@H]1OC[C@@H](C[N+](C)(C)CCCO)O1
34 | 67% | CCCCCCCCCCCCCCCCSCC(C[N+](C)(C)CCCO)OCC (stereo unspecified)
35 | 73% | CCCCCCCCCCCCCCCCCCOCC(COP(=O)([O-])OCC[N+](C)(C)C)OC (stereo unspecified)
36 | 49% | CCCCCCCCCCCCCCCCCCSCC(C[N+](C)(C)CCCO)OC (stereo unspecified)
37 | 61% | CCCCCCCCCCCCCCCCCC1OCC(C[N+](C)(C)CCCO)O1 (stereo unspecified)
38 | 81% | CCCCCCCCCCCCCCCCSCC(C[N+](C)(C)C)OC (stereo unspecified)
39 | 73% | CCCCCCCCCCCCCCCCSCC(C[N+](C)(C)CCO)OC (stereo unspecified)

biological target: T1, Protein kinase C (PKC) (Homo sapiens); test: Retained protein kinase C activity in the presence of 1.25 uM compound; assay type: functional; method in brief: as §1

Row | Activity | SMILES
40 | 88% | CC1(C)OC[C@@H](C[N+](C)(C)CCO)O1
41 | 98% | CCCCCCCCCCCCCCCCOCC(COCCO)OC (stereo unspecified)
42 | 107% | CCCCCCCCCCCCCCCCOCC(C[N+](C)(C)CCO)OC (stereo unspecified)
43 | 92% | CCCCCCCCCCCCCCCCSCC(C[N+](C)(C)CCO)OCC (stereo unspecified)
44 | 99% | COC(COc1cccc2ccccc12)C[N+](C)(C)CCO (stereo unspecified)
45 | 92% | CCCCCCCCCCCCCCCCOCC(COCC[N+](C)(C)C)OC (stereo unspecified)
46 | 94% | CCCCCCCCCCCCCCCCC[C@@H]1OC[C@@H](C[N+](C)(C)CCCO)O1
47 | 78% | CCCCCCCCCCCCCCCCSCC(C[N+](C)(C)CCCO)OCC (stereo unspecified)
48 | 99% | CCCCCCCCCCCCCCCCCCOCC(COP(=O)([O-])OCC[N+](C)(C)C)OC (stereo unspecified)
49 | 75% | CCCCCCCCCCCCCCCCCCSCC(C[N+](C)(C)CCCO)OC (stereo unspecified)
50 | 99% | CCCCCCCCCCCCCCCCCC1OCC(C[N+](C)(C)CCCO)O1 (stereo unspecified)
51 | 112% | CCCCCCCCCCCCCCCCSCC(C[N+](C)(C)C)OC (stereo unspecified)
52 | 97% | CCCCCCCCCCCCCCCCSCC(C[N+](C)(C)CCO)OC (stereo unspecified)

biological target: T1, Protein kinase C (PKC) (Homo sapiens); test: Inhibition of Protein Kinase C purified from HL-60 cells; assay type: cell-free; method in brief: as §1

Row | ID50 | SMILES
53 | > 40 µM | CC1(C)OC[C@@H](C[N+](C)(C)CCO)O1
54 | 28 µM | CCCCCCCCCCCCCCCCOCC(COCCO)OC (stereo unspecified)
55 | 17 µM | CCCCCCCCCCCCCCCCOCC(C[N+](C)(C)CCO)OC (stereo unspecified)
56 | 37 µM | CCCCCCCCCCCCCCCCSCC(C[N+](C)(C)CCO)OCC (stereo unspecified)
57 | > 40 µM | COC(COc1cccc2ccccc12)C[N+](C)(C)CCO (stereo unspecified)
58 | 31 µM | CCCCCCCCCCCCCCCCOCC(COCC[N+](C)(C)C)OC (stereo unspecified)
59 | 17 µM | CCCCCCCCCCCCCCCCC[C@@H]1OC[C@@H](C[N+](C)(C)CCCO)O1
60 | 26 µM | CCCCCCCCCCCCCCCCSCC(C[N+](C)(C)CCCO)OCC (stereo unspecified)
61 | 12 µM | CCCCCCCCCCCCCCCCCCOCC(COP(=O)([O-])OCC[N+](C)(C)C)OC (stereo unspecified)
62 | 5 µM | CCCCCCCCCCCCCCCCCCSCC(C[N+](C)(C)CCCO)OC (stereo unspecified)
63 | 13 µM | CCCCCCCCCCCCCCCCCC1OCC(C[N+](C)(C)CCCO)O1 (stereo unspecified)
64 | 25 µM | CCCCCCCCCCCCCCCCSCC(C[N+](C)(C)C)OC (stereo unspecified)
65 | 27 µM | CCCCCCCCCCCCCCCCSCC(C[N+](C)(C)CCO)OC (stereo unspecified)

biological target: T1, Protein kinase C (PKC) (Homo sapiens); test: Retained protein kinase C activity in the presence 2.5 uM compound; assay type: functional; method in brief: as §1

Row | Activity | SMILES
66 | 84% | CC1(C)OC[C@@H](C[N+](C)(C)CCO)O1
67 | 86% | CCCCCCCCCCCCCCCCOCC(COCCO)OC (stereo unspecified)
68 | 95% | CCCCCCCCCCCCCCCCOCC(C[N+](C)(C)CCO)OC (stereo unspecified)
69 | 84% | CCCCCCCCCCCCCCCCSCC(C[N+](C)(C)CCO)OCC (stereo unspecified)
70 | 99% | COC(COc1cccc2ccccc12)C[N+](C)(C)CCO (stereo unspecified)
71 | 91% | CCCCCCCCCCCCCCCCOCC(COCC[N+](C)(C)C)OC (stereo unspecified)
72 | 90% | CCCCCCCCCCCCCCCCC[C@@H]1OC[C@@H](C[N+](C)(C)CCCO)O1
73 | 64% | CCCCCCCCCCCCCCCCSCC(C[N+](C)(C)CCCO)OCC (stereo unspecified)
74 | 93% | CCCCCCCCCCCCCCCCCCOCC(COP(=O)([O-])OCC[N+](C)(C)C)OC (stereo unspecified)
75 | 56% | CCCCCCCCCCCCCCCCCCSCC(C[N+](C)(C)CCCO)OC (stereo unspecified)
76 | 99% | CCCCCCCCCCCCCCCCCC1OCC(C[N+](C)(C)CCCO)O1 (stereo unspecified)
77 | 88% | CCCCCCCCCCCCCCCCSCC(C[N+](C)(C)C)OC (stereo unspecified)
78 | 90% | CCCCCCCCCCCCCCCCSCC(C[N+](C)(C)CCO)OC (stereo unspecified)

biological target: T1, Protein kinase C (PKC) (Homo sapiens); test: Retained protein kinase C activity in the presence of 10 uM compound; assay type: functional; method in brief: as §1

Row | Activity | SMILES
79 | 88% | CC1(C)OC[C@@H](C[N+](C)(C)CCO)O1
80 | 66% | CCCCCCCCCCCCCCCCOCC(COCCO)OC (stereo unspecified)
81 | 64% | CCCCCCCCCCCCCCCCOCC(C[N+](C)(C)CCO)OC (stereo unspecified)
82 | 70% | CCCCCCCCCCCCCCCCSCC(C[N+](C)(C)CCO)OCC (stereo unspecified)
83 | 89% | COC(COc1cccc2ccccc12)C[N+](C)(C)CCO (stereo unspecified)
84 | 73% | CCCCCCCCCCCCCCCCOCC(COCC[N+](C)(C)C)OC (stereo unspecified)
85 | 56% | CCCCCCCCCCCCCCCCC[C@@H]1OC[C@@H](C[N+](C)(C)CCCO)O1
86 | 60% | CCCCCCCCCCCCCCCCSCC(C[N+](C)(C)CCCO)OCC (stereo unspecified)
87 | 60% | CCCCCCCCCCCCCCCCCCOCC(COP(=O)([O-])OCC[N+](C)(C)C)OC (stereo unspecified)
88 | 39% | CCCCCCCCCCCCCCCCCCSCC(C[N+](C)(C)CCCO)OC (stereo unspecified)
89 | 56% | CCCCCCCCCCCCCCCCCC1OCC(C[N+](C)(C)CCCO)O1 (stereo unspecified)
90 | 74% | CCCCCCCCCCCCCCCCSCC(C[N+](C)(C)C)OC (stereo unspecified)
91 | 60% | CCCCCCCCCCCCCCCCSCC(C[N+](C)(C)CCO)OC (stereo unspecified)
